Published values of several laboratories.
Protocols differ between the studies behind these lines.
Read-out: microbial growth

For `CC1(C)S[C@@H]2[C@H](NC(=O)[C@H](N)c3ccc(O)cc3)C(=O)N2[C@H]1C(=O)O`, the MIC was > 64 µg/mL (Acinetobacter baumannii; broth dilution; ATCCBAA1605).
With `O=C1O[C@H]2[C@@H]3OC(=O)c4cc(O)c(O)c(O)c4-c4c(O)c(O)c5oc(=O)c6c(c(O)c(O)c7oc(=O)c4c5c76)-c4c(cc(O)c(O)c4O)C(=O)OC[C@H]3OC(O)[C@@H]2OC(=O)c2cc(O)c(O)c(O)c2-c2c1cc(O)c(O)c2O` (mixture of isomers) the MIC was 100 µg/mL (Streptococcus gordonii; broth dilution; 24 h).
The MIC of `CCCCCCCCCCCC[N+](C)(C)Cc1ccccc1` is reported as 63 µM (Acinetobacter baumannii; ATCC17978).
`CNC(C)C1CCC(N)C(OC2C(N)CC(N)C(OC3OCC(C)(O)C(NC)C3O)C2O)O1` (stereo not shown) gave an MIC of 2 µg/mL (Proteus mirabilis; broth dilution).
`CC[C@H]1OC(=O)[C@H](C)[C@@H](O[C@H]2C[C@@](C)(OC)[C@@H](O)[C@H](C)O2)[C@H](C)[C@@H](O[C@@H]2O[C@H](C)C[C@H](N(C)C)[C@H]2O)[C@](C)(O)C[C@@H](C)CN(C)[C@H](C)[C@@H](O)[C@]1(C)O` gave an MIC of 16 µg/mL (Acinetobacter baumannii; broth dilution; ATCCBAA1605).
`O=c1oc2c(O)c(O)cc3c(=O)oc4c(O)c(O)cc1c4c23` has an MIC of 100 µg/mL (Streptococcus gordonii; broth dilution; 24 h).
`CCCCCCC#Cc1cncc(-c2nnc(SCc3cc(C(F)(F)F)cc(C(F)(F)F)c3)n2CCCN)c1` has an MIC of 32 µg/mL (Acinetobacter baumannii; broth dilution; ATCC17978).
With `CC1(C)S[C@@H]2[C@H](NC(=O)[C@H](N)c3ccccc3)C(=O)N2[C@H]1C(=O)O` the MIC was > 64 µg/mL (Acinetobacter baumannii; broth dilution; ATCC19606).
With `C[C@@H]1O[C@@H](OC[C@H]2O[C@@H](Oc3c(-c4ccc(O)c(O)c4)oc4cc(O)cc(O)c4c3=O)[C@H](O)[C@@H](O)[C@@H]2O)[C@H](O)[C@H](O)[C@H]1O` the MIC was 200 µg/mL (Streptococcus gordonii; broth dilution; 24 h).
With `CCCCCCC#Cc1cncc(-c2nnc(SCc3ccc([N+](=O)[O-])cc3)n2CCCN)c1` the MIC was 64 µg/mL (Acinetobacter baumannii; broth dilution; ATCC17978).
